We go through 1 compound from ChEMBL document CHEMBL4311956, “A Qualified Success: Discovery of a New Series of ATAD2 Bromodomain Inhibitors with a Novel Binding Mode Using High-Throughput Screening and Hit Qualification” (J Med Chem, 2019).

Assay [1] is filed under the species Homo sapiens. Description: Selectivity ratio, ratio of inhibition of CECR2 (unknown origin) to Displacement of biotinylated H4 peptide from ATAD2B bromodomain (unknown origin) by TR-FRET assay. In general terms: TR-FRET usually uses a lanthanide donor and a delayed reading to cut background.
The species entered for assay [2] is Homo sapiens. As to the kind of experiment: Selectivity ratio, ratio of inhibition of TAF1 BD2 (unknown origin) to Displacement of biotinylated H4 peptide from ATAD2B bromodomain (unknown origin) by TR-FRET assay.
Assay [3] has as its target Bromodomain-containing protein 3 (Homo sapiens, UniProt Q15059, Y73A). Description: Displacement of Alexa Fluor 647 labelled ligand from His6-tagged BRD3 BD2(1 to 435 residues)/BD1 Y73A mutant (unknown origin) after 30 mins by TR-FRET assay. Put shortly:
(§1)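 BET selectivity by TR-FRET fluoroligand displacement. Uses tandem BET bromodomain constructs carrying a mutation in the non-assayed bromodomain.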

Assay [4] is filed under the species Homo sapiens. As to the kind of experiment: Selectivity ratio, ratio of displacement of Alexa Fluor 647 labelled ligand from His6-tagged BRD4 BD2 (1 to 477 residues)/BD1 Y97A mutant (unknown origin) to displacement of SGRG-K(Ac)-GG-K(Ac)-GLG-K(Ac)-GGAKRHRKV-biotin) from His6/FLAG-tagged TEV fused ATAD2 bromodomain (981 to 1121 residues) expressed in Escherichia coli BL21(DE3) cells.

For assay [5], the target named is Bromodomain testis-specific protein (Homo sapiens, UniProt Q58F21, Y66A). As to the kind of experiment: Displacement of Alexa Fluor 647 labelled ligand from His6/FLAG-tagged TEV fused BRDT BD2(1 to 397 residues)/[…] mutant (unknown origin) after 30 mins by TR-FRET assay. Put shortly: as §1
Assay [6] concerns the target Chromatin remodeling regulator CECR2 (Homo sapiens, UniProt Q9BXF3). Description: Inhibition of CECR2 (unknown origin) by TR-FRET assay.
Assay [7] is filed under the species Homo sapiens. Description: Selectivity ratio, ratio of inhibition of CECR2 (unknown origin) to displacement of SGRG-K(Ac)-GG-K(Ac)-GLG-K(Ac)-GGAKRHRKV-biotin) from His6/FLAG-tagged TEV fused ATAD2 bromodomain (981 to 1121 residues) expressed in Escherichia coli BL21(DE3) cells.
The target of assay [8] is Bromodomain-containing protein 7 (Homo sapiens, UniProt Q9NPI1). Description: Inhibition of BRD7 (unknown origin) by TR-FRET assay.
For assay [9], the target named is Bromodomain testis-specific protein (Homo sapiens, UniProt Q58F21, Y309A). Description: Displacement of Alexa Fluor 647 labelled ligand from His6/FLAG-tagged TEV fused BRDT BD1(1 to 397 residues)/BD2 Y309A mutant (unknown origin) after 30 mins by TR-FRET assay. In a few lines: as §1
Assay [10] addresses Transcription initiation factor TFIID subunit 1 (Homo sapiens, UniProt P21675). As to the kind of experiment: Inhibition of TAF1 BD2 (unknown origin) by TR-FRET assay.
Assay [11] is filed under the species Homo sapiens. Description: Selectivity ratio, ratio of inhibition of BRPF3 (unknown origin) to displacement of SGRG-K(Ac)-GG-K(Ac)-GLG-K(Ac)-GGAKRHRKV-biotin) from His6/FLAG-tagged TEV fused ATAD2 bromodomain (981 to 1121 residues) expressed in Escherichia coli BL21(DE3) cells.
Assay [12] addresses T1, ATPase family AAA domain-containing protein 2 (Homo sapiens, UniProt Q6PL18).
T1 sequence (Q6PL18 whole entry): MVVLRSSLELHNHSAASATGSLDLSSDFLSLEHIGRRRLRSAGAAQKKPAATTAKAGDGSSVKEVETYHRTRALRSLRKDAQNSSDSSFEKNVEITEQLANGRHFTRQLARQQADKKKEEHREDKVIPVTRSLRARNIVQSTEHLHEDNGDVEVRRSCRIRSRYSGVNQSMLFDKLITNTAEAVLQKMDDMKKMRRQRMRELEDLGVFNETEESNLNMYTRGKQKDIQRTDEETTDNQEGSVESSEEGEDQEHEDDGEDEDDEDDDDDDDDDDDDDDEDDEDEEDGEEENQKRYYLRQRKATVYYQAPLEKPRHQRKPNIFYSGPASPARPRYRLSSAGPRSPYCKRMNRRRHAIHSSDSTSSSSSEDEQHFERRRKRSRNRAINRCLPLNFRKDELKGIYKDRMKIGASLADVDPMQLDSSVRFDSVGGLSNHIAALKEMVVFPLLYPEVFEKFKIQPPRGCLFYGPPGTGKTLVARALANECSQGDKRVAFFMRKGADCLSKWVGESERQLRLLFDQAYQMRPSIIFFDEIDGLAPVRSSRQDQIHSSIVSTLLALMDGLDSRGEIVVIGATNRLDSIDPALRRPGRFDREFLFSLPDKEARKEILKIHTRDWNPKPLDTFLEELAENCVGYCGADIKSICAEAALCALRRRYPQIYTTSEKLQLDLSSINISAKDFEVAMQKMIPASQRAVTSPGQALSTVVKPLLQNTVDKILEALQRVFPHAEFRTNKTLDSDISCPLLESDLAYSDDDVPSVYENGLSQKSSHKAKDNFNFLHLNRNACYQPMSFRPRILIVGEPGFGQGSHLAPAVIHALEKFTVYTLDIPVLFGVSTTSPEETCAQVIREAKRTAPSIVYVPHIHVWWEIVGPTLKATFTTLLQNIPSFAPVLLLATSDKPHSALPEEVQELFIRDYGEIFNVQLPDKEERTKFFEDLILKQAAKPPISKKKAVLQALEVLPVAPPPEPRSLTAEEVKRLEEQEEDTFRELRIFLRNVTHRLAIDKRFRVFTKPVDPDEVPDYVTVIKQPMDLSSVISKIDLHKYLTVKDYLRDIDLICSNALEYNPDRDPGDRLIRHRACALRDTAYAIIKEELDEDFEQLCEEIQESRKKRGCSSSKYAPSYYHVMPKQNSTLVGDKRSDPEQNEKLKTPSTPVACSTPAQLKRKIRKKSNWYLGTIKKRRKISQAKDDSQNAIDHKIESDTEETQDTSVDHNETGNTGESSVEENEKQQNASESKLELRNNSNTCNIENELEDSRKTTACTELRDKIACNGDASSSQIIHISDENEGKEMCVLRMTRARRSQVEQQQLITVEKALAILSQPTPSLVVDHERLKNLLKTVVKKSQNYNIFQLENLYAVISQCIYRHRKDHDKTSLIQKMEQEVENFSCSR
Description: Displacement of SGRG-K(Ac)-GG-K(Ac)-GLG-K(Ac)-GGAKRHRKV-biotin) from His6/FLAG-tagged TEV fused ATAD2 bromodomain (981 to 1121 residues) (unknown origin) expressed in Escherichia coli BL21(DE3) cells after 30 mins by TR-FRET assay.

Assay [13] addresses Bromodomain-containing protein 4 (Homo sapiens, UniProt O60885, Y97A). Description: Displacement of Alexa Fluor 647 labelled ligand from His6-tagged BRD4 BD2 (1 to 477 residues)/BD1 Y97A mutant (unknown origin) after 30 mins by TR-FRET assay. Put shortly:
as §1

In assay [14] the target is Bromodomain-containing protein 4 (Homo sapiens, UniProt O60885, Y390A). Description: Displacement of Alexa Fluor 647 labelled ligand from His6-tagged BRD4 BD1 (1 to 477 residues)/BD2 Y390A mutant (unknown origin) after 30 mins by TR-FRET assay. Put shortly: as §1

The structures appear in SMILES notation. Bounds are passed on as bounds.

Bromodomain-containing protein 3, sequence (Q15059 2-726 Y73A limits assumed): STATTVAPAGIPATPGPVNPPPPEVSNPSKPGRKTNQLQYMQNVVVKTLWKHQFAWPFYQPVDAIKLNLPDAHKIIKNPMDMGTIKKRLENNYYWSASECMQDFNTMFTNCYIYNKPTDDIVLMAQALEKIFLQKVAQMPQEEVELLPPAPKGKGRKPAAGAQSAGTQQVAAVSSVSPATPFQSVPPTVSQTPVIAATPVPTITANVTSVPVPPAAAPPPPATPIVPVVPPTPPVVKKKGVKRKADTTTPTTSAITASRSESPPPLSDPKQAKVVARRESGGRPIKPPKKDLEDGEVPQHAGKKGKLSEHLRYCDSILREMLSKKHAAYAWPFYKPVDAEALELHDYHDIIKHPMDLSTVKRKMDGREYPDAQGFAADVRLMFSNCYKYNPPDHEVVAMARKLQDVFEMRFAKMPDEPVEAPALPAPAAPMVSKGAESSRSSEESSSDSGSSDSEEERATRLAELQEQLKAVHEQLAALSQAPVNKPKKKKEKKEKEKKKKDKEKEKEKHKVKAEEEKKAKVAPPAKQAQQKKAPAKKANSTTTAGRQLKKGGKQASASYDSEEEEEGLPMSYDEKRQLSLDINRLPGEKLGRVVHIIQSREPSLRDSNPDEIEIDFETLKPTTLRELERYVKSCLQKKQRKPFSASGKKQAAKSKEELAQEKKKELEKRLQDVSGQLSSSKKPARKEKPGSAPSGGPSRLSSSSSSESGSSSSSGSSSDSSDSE
Bromodomain-containing protein 7, sequence (Q9NPI1 whole entry, the tested form may be a part): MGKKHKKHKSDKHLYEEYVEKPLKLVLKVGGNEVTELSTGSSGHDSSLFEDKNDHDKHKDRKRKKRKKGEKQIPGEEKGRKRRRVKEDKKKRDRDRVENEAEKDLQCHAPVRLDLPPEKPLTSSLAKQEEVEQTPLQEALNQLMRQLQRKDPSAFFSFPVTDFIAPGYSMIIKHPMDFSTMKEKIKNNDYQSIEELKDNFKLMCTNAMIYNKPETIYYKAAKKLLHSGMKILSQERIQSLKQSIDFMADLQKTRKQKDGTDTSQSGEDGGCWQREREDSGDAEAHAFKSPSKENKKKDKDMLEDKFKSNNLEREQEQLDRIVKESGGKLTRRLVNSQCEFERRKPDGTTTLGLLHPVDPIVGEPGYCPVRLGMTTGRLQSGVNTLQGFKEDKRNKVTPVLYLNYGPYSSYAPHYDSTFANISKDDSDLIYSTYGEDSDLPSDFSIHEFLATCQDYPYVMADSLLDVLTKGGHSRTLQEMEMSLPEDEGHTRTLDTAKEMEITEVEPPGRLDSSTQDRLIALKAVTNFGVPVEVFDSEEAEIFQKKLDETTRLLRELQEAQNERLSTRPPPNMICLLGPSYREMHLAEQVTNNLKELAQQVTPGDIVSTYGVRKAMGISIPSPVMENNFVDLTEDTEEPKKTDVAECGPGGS
Transcription initiation factor TFIID subunit 1, sequence (P21675 whole entry, the tested form may be a part): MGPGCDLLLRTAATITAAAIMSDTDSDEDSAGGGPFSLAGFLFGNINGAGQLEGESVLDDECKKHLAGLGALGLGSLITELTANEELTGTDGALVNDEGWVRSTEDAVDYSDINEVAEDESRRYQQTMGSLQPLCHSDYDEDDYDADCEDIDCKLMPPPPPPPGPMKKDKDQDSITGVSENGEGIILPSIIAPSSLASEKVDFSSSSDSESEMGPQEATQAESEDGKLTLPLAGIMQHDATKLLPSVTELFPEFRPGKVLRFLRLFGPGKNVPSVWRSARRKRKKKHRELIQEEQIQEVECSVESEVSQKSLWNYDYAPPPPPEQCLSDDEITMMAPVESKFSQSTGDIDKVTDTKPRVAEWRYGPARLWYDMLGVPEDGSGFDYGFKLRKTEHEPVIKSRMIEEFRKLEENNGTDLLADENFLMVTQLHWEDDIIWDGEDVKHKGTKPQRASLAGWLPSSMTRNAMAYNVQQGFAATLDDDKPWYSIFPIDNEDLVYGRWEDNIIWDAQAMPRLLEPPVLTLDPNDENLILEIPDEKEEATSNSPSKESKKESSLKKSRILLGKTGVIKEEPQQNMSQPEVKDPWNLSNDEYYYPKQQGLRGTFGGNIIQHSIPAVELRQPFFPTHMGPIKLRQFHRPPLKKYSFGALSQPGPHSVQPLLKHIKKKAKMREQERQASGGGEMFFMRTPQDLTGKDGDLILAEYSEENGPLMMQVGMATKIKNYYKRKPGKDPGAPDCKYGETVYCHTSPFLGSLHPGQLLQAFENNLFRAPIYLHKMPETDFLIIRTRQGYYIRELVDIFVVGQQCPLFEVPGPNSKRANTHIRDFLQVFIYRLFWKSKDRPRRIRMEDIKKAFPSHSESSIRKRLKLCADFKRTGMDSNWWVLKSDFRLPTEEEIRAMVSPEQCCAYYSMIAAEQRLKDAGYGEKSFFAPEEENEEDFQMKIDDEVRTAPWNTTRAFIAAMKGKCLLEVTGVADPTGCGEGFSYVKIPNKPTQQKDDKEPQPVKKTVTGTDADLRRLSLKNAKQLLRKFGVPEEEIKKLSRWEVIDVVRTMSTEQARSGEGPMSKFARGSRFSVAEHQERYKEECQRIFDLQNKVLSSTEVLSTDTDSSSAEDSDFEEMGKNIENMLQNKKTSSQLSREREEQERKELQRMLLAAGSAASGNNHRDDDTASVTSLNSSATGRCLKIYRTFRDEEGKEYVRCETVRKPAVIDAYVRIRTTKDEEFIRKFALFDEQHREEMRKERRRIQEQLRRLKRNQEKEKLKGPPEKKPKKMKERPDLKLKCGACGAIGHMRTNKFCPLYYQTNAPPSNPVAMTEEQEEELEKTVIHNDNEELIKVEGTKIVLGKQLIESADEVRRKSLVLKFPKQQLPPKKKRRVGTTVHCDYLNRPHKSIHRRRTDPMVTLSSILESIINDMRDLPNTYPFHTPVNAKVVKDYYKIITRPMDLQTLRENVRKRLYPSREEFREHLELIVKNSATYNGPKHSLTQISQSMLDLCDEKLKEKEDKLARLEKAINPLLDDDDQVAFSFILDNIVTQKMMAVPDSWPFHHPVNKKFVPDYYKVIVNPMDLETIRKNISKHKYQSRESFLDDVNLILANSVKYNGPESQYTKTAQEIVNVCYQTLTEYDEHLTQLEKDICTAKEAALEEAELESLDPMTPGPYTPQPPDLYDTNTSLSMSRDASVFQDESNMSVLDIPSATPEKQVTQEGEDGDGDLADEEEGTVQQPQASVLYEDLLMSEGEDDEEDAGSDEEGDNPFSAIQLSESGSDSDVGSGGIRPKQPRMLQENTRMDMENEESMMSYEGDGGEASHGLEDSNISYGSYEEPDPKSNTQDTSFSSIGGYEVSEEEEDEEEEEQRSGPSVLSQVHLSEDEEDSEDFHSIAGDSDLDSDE
Chromatin remodeling regulator CECR2, sequence (Q9BXF3 whole entry, the tested form may be a part): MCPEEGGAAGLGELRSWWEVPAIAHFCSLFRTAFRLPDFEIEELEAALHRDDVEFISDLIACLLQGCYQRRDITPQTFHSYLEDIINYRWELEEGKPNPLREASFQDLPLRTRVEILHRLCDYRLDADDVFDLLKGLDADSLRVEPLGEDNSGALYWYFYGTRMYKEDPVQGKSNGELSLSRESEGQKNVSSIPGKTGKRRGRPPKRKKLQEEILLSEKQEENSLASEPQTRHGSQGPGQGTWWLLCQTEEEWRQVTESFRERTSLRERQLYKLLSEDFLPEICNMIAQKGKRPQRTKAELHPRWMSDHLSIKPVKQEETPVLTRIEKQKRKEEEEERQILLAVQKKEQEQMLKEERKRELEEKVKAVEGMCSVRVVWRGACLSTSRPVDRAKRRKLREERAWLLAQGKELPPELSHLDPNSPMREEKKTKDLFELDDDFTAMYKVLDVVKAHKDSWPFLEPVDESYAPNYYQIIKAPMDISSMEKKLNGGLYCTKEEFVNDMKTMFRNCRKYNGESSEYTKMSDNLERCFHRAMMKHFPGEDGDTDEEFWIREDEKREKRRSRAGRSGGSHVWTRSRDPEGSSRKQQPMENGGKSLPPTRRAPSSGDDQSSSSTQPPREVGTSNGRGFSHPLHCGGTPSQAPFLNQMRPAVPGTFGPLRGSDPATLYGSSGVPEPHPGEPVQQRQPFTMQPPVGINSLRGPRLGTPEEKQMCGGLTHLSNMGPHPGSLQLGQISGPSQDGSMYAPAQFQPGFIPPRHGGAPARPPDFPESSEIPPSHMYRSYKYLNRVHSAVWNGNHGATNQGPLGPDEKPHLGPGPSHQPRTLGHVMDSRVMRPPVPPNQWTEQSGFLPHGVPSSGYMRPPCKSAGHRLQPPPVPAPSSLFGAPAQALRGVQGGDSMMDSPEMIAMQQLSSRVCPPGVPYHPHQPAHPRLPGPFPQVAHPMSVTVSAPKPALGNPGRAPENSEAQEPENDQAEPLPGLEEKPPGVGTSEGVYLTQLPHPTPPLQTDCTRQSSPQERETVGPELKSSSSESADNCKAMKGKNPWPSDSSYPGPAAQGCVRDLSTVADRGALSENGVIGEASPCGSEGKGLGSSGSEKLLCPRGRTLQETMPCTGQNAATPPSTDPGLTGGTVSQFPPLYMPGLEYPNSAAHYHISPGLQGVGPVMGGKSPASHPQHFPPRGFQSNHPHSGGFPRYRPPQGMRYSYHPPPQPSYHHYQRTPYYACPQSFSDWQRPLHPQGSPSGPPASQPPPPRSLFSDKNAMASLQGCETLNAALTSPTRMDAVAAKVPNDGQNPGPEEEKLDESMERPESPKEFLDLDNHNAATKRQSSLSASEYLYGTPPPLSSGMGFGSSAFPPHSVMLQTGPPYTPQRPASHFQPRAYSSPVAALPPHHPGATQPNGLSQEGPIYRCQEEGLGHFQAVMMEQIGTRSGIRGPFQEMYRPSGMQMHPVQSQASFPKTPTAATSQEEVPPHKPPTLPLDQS

Consider `CC1(C2CC2)NC(=O)N(CC(=O)Nc2ccc(Br)c(S(=O)(=O)N3CCCCC3)c2)C1=O` (racemic), for which the Selectivity ratio in the assay listed under Homo sapiens [1] was greater than 10; in the assay listed under Homo sapiens [2], greater than 10; in the assay listed under Homo sapiens [4] it was 60; in the assay filed under Homo sapiens [7], greater than 10; in the assay listed under Homo sapiens [11], greater than 10. Moreover, the IC50 (commonly the concentration that gives 50% inhibition) is 31.6 µM in assay [3]; 15.8 µM in [5]; 2.51 µM in assay [6]; 63.1 µM in assay [8]; 25.1 µM in assay [9]; 3.98 µM in assay [10]. In addition, the concentration for half-maximal inhibition (IC50) in [12] was 0.316 µM; in assay [13], 20 µM; in assay [14], 50.1 µM.
